Screening data from PubChem.
This is a sample that favours compounds with a hit; in the whole collection about 4% have one here.
Cl transport mod: modulates chloride dependent transport by human KCC2; Q9H2X9; KCC2 cells, thallium flux FluoZin-2 fluorescence; B-score of Tl+ flux slope (higher = more flux/activation; lower = inhibition) at 10 µM; 190,000 compounds, 2.2% hits; AID 1456;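 active means thallium flux slope and its plate-corrected score both differing from the plate sample mean at a set confidence after two filtering rounds, in either direction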;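 further: slope of fluorescence scaled to starting intensity during 10 to 20 s after thallium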
Target sequence (Q9H2X9 whole entry, looked up): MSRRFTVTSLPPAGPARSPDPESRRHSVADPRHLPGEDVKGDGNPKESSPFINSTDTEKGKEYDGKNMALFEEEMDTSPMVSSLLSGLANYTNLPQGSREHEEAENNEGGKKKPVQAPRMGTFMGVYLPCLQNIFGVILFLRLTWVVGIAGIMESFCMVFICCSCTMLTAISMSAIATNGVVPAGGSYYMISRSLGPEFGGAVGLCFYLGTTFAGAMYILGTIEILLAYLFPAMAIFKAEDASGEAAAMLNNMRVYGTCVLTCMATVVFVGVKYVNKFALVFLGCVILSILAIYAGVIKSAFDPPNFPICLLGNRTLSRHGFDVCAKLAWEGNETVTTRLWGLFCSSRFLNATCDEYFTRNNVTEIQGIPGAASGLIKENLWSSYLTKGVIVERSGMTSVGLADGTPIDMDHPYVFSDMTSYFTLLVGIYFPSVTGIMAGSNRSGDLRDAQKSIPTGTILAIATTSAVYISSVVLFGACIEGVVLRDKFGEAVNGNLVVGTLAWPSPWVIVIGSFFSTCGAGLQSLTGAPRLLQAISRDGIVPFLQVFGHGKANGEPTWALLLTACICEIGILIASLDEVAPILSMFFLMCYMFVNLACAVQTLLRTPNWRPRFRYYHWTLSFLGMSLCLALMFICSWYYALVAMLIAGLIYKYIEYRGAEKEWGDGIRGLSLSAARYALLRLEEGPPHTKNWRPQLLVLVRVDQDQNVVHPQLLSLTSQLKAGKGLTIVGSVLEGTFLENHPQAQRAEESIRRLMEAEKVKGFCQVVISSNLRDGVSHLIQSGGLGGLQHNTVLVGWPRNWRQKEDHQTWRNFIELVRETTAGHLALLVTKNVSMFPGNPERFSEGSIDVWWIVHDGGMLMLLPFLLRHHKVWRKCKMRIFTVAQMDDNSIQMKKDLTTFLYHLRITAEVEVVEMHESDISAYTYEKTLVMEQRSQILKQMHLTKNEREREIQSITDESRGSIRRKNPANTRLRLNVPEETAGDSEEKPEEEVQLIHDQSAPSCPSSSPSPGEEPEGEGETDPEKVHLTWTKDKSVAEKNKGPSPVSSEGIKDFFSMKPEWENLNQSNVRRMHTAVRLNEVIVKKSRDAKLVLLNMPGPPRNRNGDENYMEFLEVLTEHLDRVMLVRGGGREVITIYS
WT yeast gro inh: growth inhibition of WT yeast, mitochondrial fusion screen; mitochondrial fusion phenotypic screen, WT strain; inhibition, % at 10 µM; 190,000 compounds, 2.1% hits; AID 1362; in the data active means inhibition above about 58%; tested in S. cerevisiae
Pf gamet viab: kills late stage P. falciparum gametocytes. AID 743093. inhibition, % at 10.9 µM. P. falciparum stage V gametocytes, ATP luminescence, 24 h. 150,000 compounds, 0.065% hits;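 active means inhibition above the mean plus 3 SD of compounds within the control limits, set per campaign, cut at about 38% in these data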;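 further: 0% = DMSO wells and 100% = medium only without gametocytes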
bCat nuc transl: beta-catenin nuclear translocation modulation | HeLa beta-catenin nuclear translocation, immunofluorescence imaging | nuclear translocation activity, % at 5 µM | 190,000 compounds, 0.3% hits | AID 1665;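 active means nuclear translocation activity above 50% at 5 µM, with a well cell count of 50 or more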;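 further: per-cell ratio of nuclear to cytoplasmic median beta-catenin stain intensity; plate controls were DMSO negative control for no effect and GSK-3 inhibitor IX positive control for full effect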
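Test system: human HeLa cells, endogenous beta-catenin. Times: 24 h compound exposure, 37°C. Measured by: beta-catenin immunofluorescence imaging with DAPI.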
MT stabilizer: microtubule stabilizers in HeLa cells; HeLa tubulin immunostaining HCS, 24 h; share of cells brighter than vehicle mean+2SD; % tubulin-high responders, % at 10 µM; 200,000 compounds, 0.83% hits;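 active means plate Z-score above 3 for both tubulin-high and condensed-nucleus cell shares, with cell loss under 80%, at 10 µM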;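 further: anti alpha tubulin signal scored within the nucleus-defined area of each cell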
The depositor's hits bear a star; / = not tested or not shown.

SMILES	Cl transport mod	WT yeast gro inh	Pf gamet viab	bCat nuc transl	MT stabilizer
CN1CCN(c2ccc(-c3ccnn3C(=O)Nc3cccc(C(F)(F)F)c3)cc2)CC1	0.84	68*	/	0	4
CCCNC(=O)c1ccc(Cl)cc1Cl	-0.064	/	/	-2	/
CN(C)C(=O)[C@H]1C[C@H]1[C@@H](O)[C@H](CO)NC(=O)[C@H](COCc1ccccc1)NC(=O)OC(C)(C)C	/	/	-17	/	/
O=C(O)c1ccc(S(=O)(=O)N2CCc3ccccc3C2)cc1	/	/	1	/	/
CC(=O)c1sc(NC(=O)COc2ccc(C)c(C)c2)nc1C	-0.31	-16	7	3	3
Cc1noc(C)c1CSc1ncnc2sc(C)c(C)c12	0.27	4	/	0	1
O=C1CC(N2CCN(c3nc4ccccc4s3)CC2)C(=O)N1c1cccc(F)c1 (stereo not given)	-0.38	-1	-14	-4	2
COc1ccc(NS(=O)(=O)c2ccc3c(c2)Cc2ccccc2-3)cn1	-0.94	60*	/	0	4
CC(NC(=O)/C(=C\c1ccco1)NC(=O)c1ccccc1Br)C(=O)O (stereo not given)	0.26	14	/	0	5
O=C(O)/C=C/C(=O)N1CCN(c2cccc(Cl)c2)CC1	0.7	-6	/	1	2
N#CC1=C(N)Oc2cc3ccccc3cc2C1c1cccnc1 (stereo not given)	0.43	-5	16	-1	56*
N#CCCn1cc(/C=N/NC(=O)c2ccncc2)c(-c2ccc(F)cc2)n1	-0.77	-32	13	4	2
CCCCCOc1ccc(C(=O)NCC(=O)NCC(=O)OCC)cc1	/	10	-6	9	36*
CC(C)(C)c1ccc(S(=O)(=O)N(CCCN2CCOCC2)Cc2cccs2)cc1	0.12	18	/	2	6
O=C(COc1c(F)c(F)c(C(F)(F)F)c(F)c1F)Nc1ccc(N2CCOCC2)c(Cl)c1	-1.2	70*	/	0	6
S=C(NCCc1ccccc1)Nc1ccc(Nc2ccccc2)cc1	-0.55	82*	/	1	4
COc1ccc(OC)c(NS(=O)(=O)c2ccc(Br)s2)c1	0.78	-17	/	-1	9.6*
CN(CCOC(=O)/C=C/c1ccco1)Cc1ccccc1	2	-9	9	1	4
COc1ccc(/C=C2\C(=O)NCC(=O)N2Cc2ccccc2)cc1	/	-10	/	-2	32*
CCN1CCN(CCNC(=O)c2ccc(/C=C3\Sc4ccccc4N(Cc4ccccc4F)C3=O)cc2)CC1	0.2	77*	-9	3	2
O=C(NNc1ncc(C(F)(F)F)cc1Cl)c1c(Cl)cccc1Cl	3.8*	-1	-2	/	21*
Cc1cc(C(=O)NCCc2ccc(S(N)(=O)=O)cc2)no1	1.4	9	2	0	3
COC(=O)c1ccc(/C=C/c2c(-c3ccsc3)oc3ccc(N4CCOCC4)cc23)cc1	/	/	-1	/	/
CC(C(=O)NC1CCCCCC1)c1ccc([N+](=O)[O-])cc1 (stereo not given)	/	/	-4	/	/
CC(=O)Nc1ccc2sccc2c1	0.87	-4	2	2	4
SMILES	Cl transport mod	WT yeast gro inh	Pf gamet viab	bCat nuc transl	MT stabilizer
O=C(N/N=C/c1ccc(OC(F)F)cc1)c1cccc(S(=O)(=O)N2CCOCC2)c1	0.32	-4	-2	-2	4
O=C(CCn1cccc(C(F)(F)F)c1=O)Nc1cccc(C(F)(F)F)c1	0.13	/	5	0	/
Cc1cccc(OCCCSc2nc3ccc(C)cc3[nH]2)c1	-0.32	82*	/	-4	2
OCCNC(=S)NCCc1ccccc1	-1	-12	13	-2	3
COc1cc(C(=O)OC2CC3CCC2(C)C3(C)C)ccc1OC(C)=O (stereo not given)	0.66	73*	/	1	1
Cc1ccc(C)c(NCC(=O)c2ccc(Cl)cc2)c1	/	/	-15	/	/
CC12CC3(C)CC(C)(C1)CC(C(=O)NC(=S)N1CCOCC1)(C2)C3	9.4*	5	/	-2	3
CCCC(=O)NC(c1ccc(OC)cc1)c1ccc2cccnc2c1O (stereo not given)	1.4	-8	-10	0	8.7*
Cc1onc(-c2ccccc2Cl)c1C(=O)NC(C)c1ccccc1 (stereo not given)	/	/	-4	/	/
Cc1cccc2sc(N(CCCN(C)C)C(=O)COc3ccc(Cl)cc3)nc12	0.47	90*	-2	0	2
CCCCc1ccc(NC(=S)Nc2ccc(Cl)c(S(=O)(=O)N(C)C)c2)cc1	0.29	77*	18	2	3
C#CCNC(=O)/C=C/c1ccc(C)cc1	1.4	-6	-25	/	5
CCCC(=NCCc1c(C)[nH]c2ccccc12)C1=C(O)CC(c2ccccc2)CC1=O (stereo not given)	-0.13	17	/	132*	26*
O=C(Nc1ccc(Br)cc1)c1cccn1-c1ncc(C(F)(F)F)cc1Cl	/	78*	24	/	0
CN(C)S(=O)(=O)c1cccc(NC(=S)N/N=C/c2ccc(O)c(O)c2O)c1	-1.7	/	-16	-1	/
Cc1ccc(C(C)C)cc1OCC(=O)N/N=C/c1ccc2c(c1)OCCO2	-0.28	77*	-14	-4	4
O=C(Cc1csc(Nc2nc(=S)[nH]c3ccccc23)n1)NCc1ccccc1Cl	2	3	-32	/	3
COc1cc(NC(=O)N2CCNC2=O)cc(C(=O)Nc2cccc(C(F)(F)F)c2)c1	0.12	/	-8	55*	/
CCOc1ccc(C(c2c(NC(=O)c3ccccc3)sc(C)c2C)N2CCN(CCO)CC2)cc1 (stereo not given)	0.89	68*	14	2	4
COc1cc(SC)ccc1C(=O)NCC1CCCO1 (stereo not given)	1.8	86*	/	-2	2
Clc1nssc1=Nc1ccc(Br)cc1	-0.97	71*	12	0	2
c1cn2cc(-c3ccc4c(c3)OCO4)nc2s1	-0.29	79*	-14	2	1
CCC(=O)N1CCN(c2ccc(NC(=O)c3ccc4c(c3)OCO4)cc2)CC1	1.5	9	/	-1	2
CCCc1sc(N)nc1-c1ccc(Cl)cc1	-1.9	69*	-5	-2	6
O=C(O)CC1c2ccccc2CCN1S(=O)(=O)c1cccs1 (stereo not given)	/	/	6	/	/
SMILES	Cl transport mod	WT yeast gro inh	Pf gamet viab	bCat nuc transl	MT stabilizer
O=C(Oc1ccc(Cl)c2cccnc12)c1cccc([N+](=O)[O-])c1	1.6	13	8	2	6
CSc1nc(C)c2c(n1)N(c1ccc(O)cc1)CC2	-1.8	-13	7	1	2
Cc1ccc(CN2CCN(/N=C/c3sccc3C)CC2)c(C)c1	-0.66	53	/	-1	3
CCCn1c(O)c(N=N)c2ccccc21	-0.0017	-15	/	3	3
COC(=O)CN(c1ccc2c(c1)OCCO2)S(=O)(=O)c1ccccc1	-0.39	73*	21	1	2
CCc1ccc(NC(=S)Nc2cccc3cnccc23)cc1	0.35	61*	2	1	2
Cc1cc(NC(=O)CCN2C(=O)C3C4CCC(C4)C3C2=O)c(C)cc1Br (stereo not given)	-1	14	-1	-3	2
Cc1ccc(C(=O)CSc2nnnn2C(C)C)c(C)c1	-0.81	-9	-5	0	2
CCN(CC)C(=O)COc1ccc(-c2nnc(Nc3ccc(OC)c(C(=O)NC)c3)c3ccccc23)cc1	-1.1	/	-8	-1	/
CC(=O)c1cccc(NC(=S)N2c3ccccc3CC2C)c1 (stereo not given)	-0.38	10	/	-2	2
N#CC1=C(N)Oc2c(ccc3cccnc23)C1c1cccnc1 (stereo not given)	-0.39	6	/	56*	22*
